Data reported in the RNAGym collection of RNA variant scans (doi:10.1126/science.aae0568).
This sample holds only a part of the variants without activity.

B1: tRNA (parent)
chain: GUUCCGUUGGCGUAAUGGUAACGCGUCUCCCUCCUAAGGAGAAGACUGCGGGUUCGAGUCCCGUACGGAACG

Variants of: B1
Assay: yeast fitness relative to wild type (ratio to wild type); higher = fitter; tRNA-Arg(CCU), competitive growth, 37 C, YPD
Procedure, shortened: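 Variants of the tRNA-Arg(CCU) gene, chemically synthesised with a 3% per-site mutation rate at 69 sites, were placed at the native genomic locus in Saccharomyces cerevisiae. The pooled strains were competed in YPD at 37°C for 24 hours in six parallel replicates. Gene amplicons from the start population and from each end population were read by 100-nucleotide paired-end sequencing. Darwinian fitness relative to wild type came from changes in genotype frequencies; genotypes needed ≥ 100 starting reads, and estimates < 0.5 were set to 0.5.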

Variant | yeast fitness
U7C U19G G51A U59A C66A | ≤ 0.5
U7C U26C | 0.866
U7C U26C C49U | ≤ 0.5
U7C U28A A37G C46U U47C | ≤ 0.5
U7C U28A C31U C55G C66U | ≤ 0.5
U7C U28A G48C C62U A70C | ≤ 0.5
U7C U28C G41A A42C G50C A70G | 0.572
U7C U32A | 0.761
U7C U32C A45U G67A | ≤ 0.5
U7C U32G C33G U59C | ≤ 0.5
U7C U32G G56U | ≤ 0.5
U7C U35C A37C | 0.732
U7C U35G U64C A70G | ≤ 0.5
U7C U47C U54C C55G | ≤ 0.5
U7C U47G | ≤ 0.5
U7C U53A G56C G63A | ≤ 0.5
U7C U59C | 0.846
U7C U64C | 0.88
U7G A14C A20G C22U C49G G56C A70G | ≤ 0.5
U7G A14C C30G C66U | ≤ 0.5
U7G A14C G63C | ≤ 0.5
U7G A14G C22U G38A C55A | 0.555
U7G A14G C22U G38A C55A G67A | ≤ 0.5
U7G A14G U35G A43G | 0.557

Variant | yeast fitness
U7G A14G U35G A43G U59A | 0.669
U7G A14U | 0.675
U7G A14U C30A | ≤ 0.5
U7G A14U U19A C22U C61A U64A A69U | 0.543
U7G A14U U26A C61A | ≤ 0.5
U7G A15C C24U A43G G51A U54C | 0.634
U7G A15C U16A C33G A37C C49A C61U | 0.525
U7G A15G C33G | ≤ 0.5
U7G A15U A45C C46U G56A G67C | ≤ 0.5
U7G A15U C62U C66A | ≤ 0.5
U7G A20C G41A G50A C60U C66G | ≤ 0.5
U7G A20G C60U C61G | ≤ 0.5
U7G A20G U32G A43C A45U | ≤ 0.5
U7G A20U | 0.742
U7G A20U C46G | 0.562
U7G A20U C46G A57U A69C | 0.623
U7G A21C G44C | 0.545
U7G A21U A40G G67A | ≤ 0.5
U7G A21U C29A C55A | 0.604
U7G A21U C29A C55A A69U | ≤ 0.5
U7G A21U C30U A40C | ≤ 0.5
U7G A36G A45G C49U | 0.641
U7G A36U | 0.777
U7G A37C | 0.757

Variant | yeast fitness
U7G A37G | 0.633
U7G A37G C55G | ≤ 0.5
U7G A37U | 0.72
U7G A37U A70U | 0.542
U7G A37U G50C | ≤ 0.5
U7G A40C C55G | 0.591
U7G A40C G67C | ≤ 0.5
U7G A42C G44C A65C | 1.08
U7G A42G | 0.837
U7G A43G | 0.806
U7G A43G C46G G63A | ≤ 0.5
U7G A43U | 0.914
U7G A45C C49U | 0.508
U7G A45C G51C U53C | ≤ 0.5
U7G A57U | 0.599
U7G A65G | 1.03
U7G A69C | 0.851
U7G A70G | 0.993
U7G C11G C30G C33G G48C C60A | ≤ 0.5
U7G C11G C33G G56C C62G | ≤ 0.5
U7G C11G C34U A37U C46A G51A | ≤ 0.5
U7G C11G C34U A40G G41A | ≤ 0.5
U7G C11G C34U G41A A65C C66U | ≤ 0.5
U7G C11G C34U G41A C46U | ≤ 0.5

Variant | yeast fitness
U7G C11G C34U G41A C49U | ≤ 0.5
U7G C11G C34U G41A U64A | ≤ 0.5
U7G C11U G12C C33U | ≤ 0.5
U7G C11U G12C C33U G63C G68U | ≤ 0.5
U7G C11U G58A | 0.589
U7G C11U U16A | 0.518
U7G C22A | 0.653
U7G C22A U64C A70C | ≤ 0.5
U7G C22G | 0.726
U7G C22U G51C G58A | ≤ 0.5
U7G C22U G52A C55U | ≤ 0.5
U7G C24A C27A | ≤ 0.5
U7G C24A C46G U59C C62G | ≤ 0.5
U7G C24G A65U C66U | ≤ 0.5
U7G C24G C27U C29A | 0.6
U7G C27A | 0.744
U7G C27A A36C A42U U64G | 0.528
U7G C27A A36C A42U U64G A70U | ≤ 0.5
U7G C27A C29U A40U | ≤ 0.5
U7G C27G A40U G58C | ≤ 0.5
U7G C27G A40U G68C | ≤ 0.5
U7G C27U A57C A70U | ≤ 0.5
U7G C27U C33U A57U | ≤ 0.5
U7G C27U C33U C66U | ≤ 0.5

Variant | yeast fitness
U7G C29A A69G | ≤ 0.5
U7G C29U | 0.775
U7G C29U U47G | ≤ 0.5
U7G C30A A65C | 1.06
U7G C30A A69C | 0.798
U7G C30A C62A | ≤ 0.5
U7G C30G G56A | 0.505
U7G C30U G38A C60U | 0.582
U7G C30U G38A G50A U59C | ≤ 0.5
U7G C31G A36C | ≤ 0.5
U7G C31U | 0.98
U7G C33G | 0.654
U7G C33G G48C U64C | 0.531
U7G C33U | 0.749
U7G C33U A42C A43C C49U A69U | ≤ 0.5
U7G C34A C46G A65C | 0.746
U7G C34G A36C C62G G68C | ≤ 0.5
U7G C34G A43U | 0.661
U7G C46U | 0.987
U7G C46U C60A G67A | ≤ 0.5
U7G C49G | 0.729
U7G C49U | 0.957
U7G C49U A65G | 0.83
U7G C55G G56C | 0.608

Variant | yeast fitness
U7G C55G G63A G68C | 0.525
U7G C55G G68C | 0.6
U7G C60U G63C | 0.585
U7G C61A | 0.708
U7G C61U A70G | 0.669
U7G C61U G68A | 0.533
U7G C62G | 0.603
U7G G9A | 0.827
U7G G9A A20U C31G C34U G67U | ≤ 0.5
U7G G9A A43C | 0.515
U7G G9A C31G A36G | 0.576
U7G G9A C31G C33U A36G | ≤ 0.5
U7G G9C G50C | 0.668
U7G G10C | 0.709
U7G G10C C33U U53G C60A G68U A69C | 0.776
U7G G10C G58A | ≤ 0.5
U7G G12A | 0.816
U7G G12A G25A C33G C62U | ≤ 0.5
U7G G12A G25A C33G G58A G67A | ≤ 0.5
U7G G12A U13A | 0.565
U7G G12A U13C C33U C34U A42C G50A | ≤ 0.5
U7G G12C G23C C29G | 0.739
U7G G12C G23C C29G C60A | ≤ 0.5
U7G G18A G48A | ≤ 0.5

Variant | yeast fitness
U7G G18C C31A | ≤ 0.5
U7G G23C A45U G51C | ≤ 0.5
U7G G23C C30G A36U C61U A65U | 0.527
U7G G23C U54A A57C A70U | ≤ 0.5
U7G G25A C49G | 0.542
U7G G25C C60A | 0.623
U7G G25C G58C | 0.558
U7G G44A C61U | 0.689
U7G G44C | 0.666
U7G G48A | 0.847
U7G G48A A69C | 0.697
U7G G48A C62U | 0.628
U7G G48A G68U A70C | 0.541
U7G G56A | 1.06
U7G G58A | 0.942
U7G G58C C66U | 0.645
U7G G63A G67C | ≤ 0.5
U7G G67C | 0.856
U7G G68C | 0.895
U7G U8G A15C | 0.543
U7G U8G C31U U35A U47C | ≤ 0.5
U7G U13C A37U C60G | ≤ 0.5
U7G U13C G52A A57C A65C | ≤ 0.5
